Results from ChEMBL document CHEMBL1126322, “Renin inhibitors containing alpha-heteroatom amino acids as P2 residues” (J Med Chem, 1992).

Legend:
Cathepsin D = target: T1, Cathepsin D (Bos taurus, UniProt P80209); test: Inhibitory activity against bovine cathepsin D
T1 sequence (P80209 whole entry): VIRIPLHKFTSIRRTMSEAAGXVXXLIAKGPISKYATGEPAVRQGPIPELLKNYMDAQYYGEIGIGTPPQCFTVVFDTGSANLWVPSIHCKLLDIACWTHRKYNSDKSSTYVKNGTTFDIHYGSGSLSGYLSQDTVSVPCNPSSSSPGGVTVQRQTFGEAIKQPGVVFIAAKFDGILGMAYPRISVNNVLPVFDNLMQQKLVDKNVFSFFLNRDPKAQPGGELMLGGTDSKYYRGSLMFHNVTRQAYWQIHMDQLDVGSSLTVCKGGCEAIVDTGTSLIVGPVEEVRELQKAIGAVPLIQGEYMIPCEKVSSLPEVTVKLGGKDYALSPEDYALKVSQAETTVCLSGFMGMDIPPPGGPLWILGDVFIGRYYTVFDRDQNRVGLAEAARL
Outline: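 Bovine cathepsin D activity measured in duplicate as hydrolysis of bovine hemoglobin at pH 3.2 and 37 °C, read as net absorbance at 280 nm. Percent inhibition at six inhibitor concentrations; IC50 by nonlinear regression.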

Bos taurus = organism: Bos taurus; test: Selectivity ratio towards cathepsin D over renin
Outline: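 Ratio of cathepsin D IC50 to monkey plasma renin IC50. […] Cathepsin D IC50 from bovine hemoglobin hydrolysis at pH 3.2, 37 °C, A280.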

[1] = Inhibitory activity against monkey renin in vitro.
Monkey [2] = test: Effect of compound on blood pressure in conscious, salt-depleted, normotensive, cynomolgus monkeys after oral administration of 30 mg/kg dose at 1 hour; type: functional, Cercopithecidae
Monkey [3] = test: Effect of compound on blood pressure in conscious, salt-depleted, normotensive, cynomolgus monkeys after oral administration of 30 mg/kg dose at 2 hours; type: functional, Cercopithecidae
Monkey [4] = test: Effect of compound on blood pressure in conscious, salt-depleted, normotensive, cynomolgus monkeys after oral administration of 30 mg/kg dose at 3 hours; type: functional, Cercopithecidae

Row | SMILES | IC50 (Cathepsin D) [nM] | IC50 [1] [nM] | also measured
1 | C=CCSC(NC(=O)[C@H](Cc1ccccc1)NS(=O)(=O)N1CCOCC1)C(=O)N[C@@H](CC1CCCCC1)[C@@H](O)[C@@H](O)CC(C)C (stereo partly specified) | 19.4 | 0.17 | Selectivity (Bos taurus): 118
2 | CCOC(NC(=O)C(Cc1cccc2ccccc12)Cc1cccc2ccccc12)C(=O)N[C@@H](CC(C)C)[C@@H](O)CC(=O)NC[C@@H](C)CC (stereo in doubt; 22) |  | > 1000 | 
3 | CCOC(NC(=O)[C@H](Cc1ccccc1)NS(=O)(=O)N1CCOCC1)C(=O)N[C@@H](CC1CCCCC1)[C@@H](O)CC(=O)NCCN1CCOCC1 (stereo partly specified) | > 10000 |  | 
4 | CC[C@H](C)CNC(=O)C[C@H](O)[C@H](CC(C)C)NC(=O)C(NC(=O)C(Cc1cccc2ccccc12)Cc1cccc2ccccc12)Oc1ccccc1 (stereo partly specified) |  | 633 | 
5 | CC[C@H](C)CNC(=O)C[C@H](O)[C@H](CC(C)C)NC(=O)C(N)NC(=O)C(Cc1cccc2ccccc12)Cc1cccc2ccccc12 (stereo in doubt; 31) |  | > 1000 | 
6 | CC[C@H](C)CNC(=O)C[C@H](O)[C@H](CC(C)C)NC(=O)C(N)NC(=O)C(Cc1cccc2ccccc12)Cc1cccc2ccccc12 (stereo in doubt; 32) |  | 1000 | 
7 | CC[C@H](C)CNC(=O)C[C@H](O)[C@H](CC(C)C)NC(=O)C(Cc1c[nH]cn1)NC(=O)C(Cc1cccc2ccccc12)Cc1cccc2ccccc12 (stereo partly specified) |  | 85 | 
8 | CC(C)C[C@H](O)[C@H](O)[C@H](CC1CCCCC1)NC(=O)C(NC(=O)[C@H](Cc1ccccc1)NS(=O)(=O)N1CCOCC1)Sc1cccs1 (stereo partly specified) | 470 | 13 | Selectivity (Bos taurus): 36.1
9 | CCOC(NC(=O)C(Cc1cccc2ccccc12)Cc1cccc2ccccc12)C(=O)N[C@@H](CC(C)C)[C@@H](O)CC(=O)NC[C@@H](C)CC (stereo in doubt; 21) |  | 26 | 
10 | CC[C@H](C)CNC(=O)C[C@H](O)[C@H](CC(C)C)NC(=O)C(NC(=O)C(Cc1cccc2ccccc12)Cc1cccc2ccccc12)NC(C)C (stereo in doubt; 36) |  | 500 | 
11 | CC[C@H](C)CNC(=O)C[C@H](O)[C@H](CC(C)C)NC(=O)C(NC(=O)C(Cc1cccc2ccccc12)Cc1cccc2ccccc12)[S+](C)[O-] (stereo partly specified) |  | 615 | 
12 | CCSC(NC(=O)[C@H](Cc1ccccc1)NC(=O)OC(C)(C)C)C(=O)N[C@@H](CC1CCCCC1)[C@@H](O)[C@@H](O)CC(C)C (stereo partly specified) | 28.1 | 1.4 | Selectivity (Bos taurus): 20.1
13 | CC[C@H](C)CNC(=O)C[C@H](O)[C@H](CC(C)C)NC(=O)C(NC(C)=O)NC(=O)C(Cc1cccc2ccccc12)Cc1cccc2ccccc12 (stereo partly specified) |  | 936 | 
14 | CC[C@H](C)CNC(=O)C[C@H](O)[C@H](CC(C)C)NC(=O)C(NC(=O)C(Cc1cccc2ccccc12)Cc1cccc2ccccc12)NC(C)C (stereo in doubt; 35) |  | > 1000 | 
15 | CC[C@H](C)CNC(=O)C[C@H](O)[C@H](CC(C)C)NC(=O)C(NC(=O)C(Cc1cccc2ccccc12)Cc1cccc2ccccc12)SC (stereo partly specified) |  | 95 | 
16 | CC[C@H](C)CNC(=O)C[C@H](O)[C@H](CC(C)C)NC(=O)C(NC(=O)C(Cc1cccc2ccccc12)Cc1cccc2ccccc12)S(C)(=O)=O (stereo partly specified) |  | > 1000 | 
17 | CC[C@H](C)CNC(=O)C[C@H](O)[C@H](CC(C)C)NC(=O)C(NC(=O)C(Cc1cccc2ccccc12)Cc1cccc2ccccc12)OC (stereo partly specified) |  | 180 | 

Row | SMILES | IC50 (Cathepsin D) [nM] | IC50 [1] [nM] | also measured
18 | C#CCOC(NC(=O)[C@H](Cc1ccccc1)NS(=O)(=O)N1CCOCC1)C(=O)N[C@@H](CC1CCCCC1)[C@@H](O)[C@@H](O)CC(C)C (stereo partly specified) | 80.1 | 0.52 | Selectivity (Bos taurus): 154
19 | C=CCSC(NC(=O)[C@H](Cc1ccccc1)NS(=O)(=O)N1CCOCC1)C(=O)N[C@@H](CC1CCCCC1)[C@@H](O)CC(=O)NCCN1CCOCC1 (stereo partly specified) | 10 | 1.5 | Change in BP (Monkey [2]): -3 mmHg; Change in BP (Monkey [3]): -7 mmHg; Change in BP (Monkey [4]): -6 mmHg; Selectivity (Bos taurus): 6.7
20 | CC[C@H](C)CNC(=O)C[C@H](O)[C@H](CC(C)C)NC(=O)C(NC(=O)C(Cc1cccc2ccccc12)Cc1cccc2ccccc12)Nc1ccccc1 (stereo partly specified) |  | 310 | 
21 | CCCOC(NC(=O)[C@H](Cc1ccccc1)NS(=O)(=O)N1CCOCC1)C(=O)N[C@@H](CC1CCCCC1)[C@@H](O)C(F)(F)C(=O)NCCN1CCOCC1 (stereo partly specified) | 699 |  | Change in BP (Monkey [2]): 3 mmHg; Change in BP (Monkey [3]): -1 mmHg; Change in BP (Monkey [4]): -3 mmHg
22 | C=CCN(C)C(NC(=O)[C@H](Cc1ccccc1)NC(=O)OC(C)(C)C)C(=O)N[C@@H](CC1CCCCC1)[C@@H](O)[C@@H](O)CC(C)C (stereo partly specified) | 60.4 |  | 
23 | CCSC(NC(=O)[C@H](Cc1ccccc1)NS(=O)(=O)N1CCOCC1)C(=O)N[C@@H](CC1CCCCC1)[C@@H](O)[C@@H](O)CC(C)C (stereo partly specified) | 10 |  | Change in BP (Monkey [2]): -14 mmHg; Change in BP (Monkey [3]): -12 mmHg; Change in BP (Monkey [4]): -16 mmHg
24 | C=CCOC(NC(=O)[C@H](Cc1ccccc1)NS(=O)(=O)N1CCOCC1)C(=O)N[C@@H](CC1CCCCC1)[C@@H](O)[C@@H](O)CC(C)C (stereo partly specified) | 10.5 | 0.22 | 
25 | CC(C)C[C@H](O)[C@H](O)[C@H](CC1CCCCC1)NC(=O)C(NC(=O)[C@H](Cc1ccccc1)NS(=O)(=O)N1CCOCC1)OCC(F)(F)F (stereo partly specified) | 21.2 |  | Change in BP (Monkey [2]): -1 mmHg; Change in BP (Monkey [3]): -1 mmHg; Change in BP (Monkey [4]): -2 mmHg
26 | CCOC(NC(=O)[C@H](Cc1ccccc1)NS(=O)(=O)N1CCOCC1)C(=O)N[C@@H](CC1CCCCC1)[C@@H](O)[C@@H](O)CC(C)C (stereo partly specified) | 14 |  | 
27 | CC(C)C[C@H](O)[C@H](O)[C@H](CC1CCCCC1)NC(=O)C(Cc1cnc[nH]1)NC(=O)[C@H](Cc1ccccc1)NS(=O)(=O)N1CCOCC1 (stereo partly specified) | > 10000 |  | 
28 | CCCOC(NC(=O)[C@H](Cc1ccccc1)NS(=O)(=O)N1CCOCC1)C(=O)N[C@@H](CC1CCCCC1)C(=O)C(F)(F)C(=O)NCCN1CCOCC1 (stereo partly specified) | 131 | 2.1 | Change in BP (Monkey [2]): -10 mmHg; Change in BP (Monkey [3]): -10 mmHg; Change in BP (Monkey [4]): -9 mmHg; Selectivity (Bos taurus): 65.5
29 | CCCOC(NC(=O)[C@H](Cc1ccccc1)NS(=O)(=O)N1CCOCC1)C(=O)N[C@@H](CC1CCCCC1)[C@@H](O)[C@@H](O)CC(C)C (stereo partly specified) | 22 |  | 
30 | CCNC(NC(=O)C(Cc1cccc2ccccc12)Cc1cccc2ccccc12)C(=O)N[C@@H](CC(C)C)[C@@H](O)CC(=O)NC[C@@H](C)CC (stereo in doubt; 33) |  | > 1000 | 
31 | CCNC(NC(=O)C(Cc1cccc2ccccc12)Cc1cccc2ccccc12)C(=O)N[C@@H](CC(C)C)[C@@H](O)CC(=O)NC[C@@H](C)CC (stereo in doubt; 34) |  | 210 | 
32 | CC[C@H](C)CNC(=O)C[C@H](O)[C@H](CC(C)C)NC(=O)C(NC(=O)C(Cc1cccc2ccccc12)Cc1cccc2ccccc12)Sc1ccccc1 (stereo partly specified) |  | 656 | 
33 | O=C(C[C@H](O)[C@H](CC1CCCCC1)NC(=O)C(Cc1cnc[nH]1)NC(=O)[C@H](Cc1ccccc1)NS(=O)(=O)N1CCOCC1)NCCN1CCOCC1 (stereo partly specified) | > 10000 |  | 
